In publication PMC5710144 (Genes & Development, 2017):

Columns and labels:
[1] = tested on: BRWD2/PHIP CRL4 interaction; assay: MS of Flag-BRWD2/PHIP purifications after inhibitor treatment; assay type: cell-based; settings: MLN4924 1 µM, 5 h
Method in brief: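 Flag-BRWD2/PHIP was purified from MNase-digested chromatin of HEK293 TRex cells expressing Flag-BRWD2/PHIP, with parental HEK293 TRex cells as the control. MLN4924 (1 µM) was added 5 h before harvest where indicated. Immunoprecipitated complexes were prepared for MS and analysed by MS.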

[2] = tested on: CUL4A / DDB1 association with BRWD2/PHIP; assay type: cell-based; settings: MLN4924 1 µM
Method in brief: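 In HEK293 TRex cells expressing Flag-BRWD2/PHIP, MLN4924 (1 µM) was added 5 h before harvest. Flag purifications were made from MNase-digested chromatin. Inputs and immunoprecipitates were probed by immunoblot with antibodies to CUL4A, DDB1 and Flag-M2.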

NS(=O)(=O)OC[C@@H]1C[C@@H](n2ccc3c(N[C@H]4CCc5ccccc54)ncnc32)C[C@@H]1O [MLN4924]
BRWD2/PHIP association with CSN complex [1]: disrupts BRWD2/PHIP association
BRWD2/PHIP association with Nedd8-binding protein UBXD7 (UBXN7) [1]: disrupts BRWD2/PHIP association
interaction with chromatin remodelers and histone-binding proteins (CHD4, PHF6, FACT) [1]: not altered
BRWD2/PHIP association with CUL4A and DDB1 ([2]; 5 h): still occurs
CUL4A level / CUL4A interaction with BRWD2/PHIP ([2]; 5 h): slightly reduced
Nedd8 attachment to CUL4 ([2]; added 5 h prior to harvesting, HEK293): blocks Nedd8 attachment to CUL4
